Experimental data pooled from the literature.
Target: Phosphatidylinositol 4-kinase beta (PI4KB, Homo sapiens, UniProt Q9UBF8)

SMILES | observed | mode | technique | tested at | quantity | value
Cn1cncc1[C@](O)(COc1ccc(C#N)cc1-c1ccc(OC(F)(F)F)cc1)c1ccc(C#N)cc1 | cell-free assay |  | competition with immobilised ligand | 1 µM | remaining binding | 94%
Cn1cc(-c2cccc(N3CCc4c(sc5c4CC(C)(C)C5)C3=O)c2CO)cc(Nc2ccncn2)c1=O | enzyme activity | inhibitor |  | 1 µM | inhibition | -4%
Cc1nn(C)cc1-c1nc2c(N3CCN(Cc4ccc(Cl)cc4)CC3)c(Cl)cnc2[nH]1 | binding |  | competition with immobilised ligand | 1 µM | remaining binding | 100%
Nc1ncc(-c2nc(N3CCOCC3)nc(N3CCOCC3)n2)c(C(F)F)n1 | binding |  | competition with immobilised ligand | 10 µM | remaining binding | 75%
C#Cc1n[nH]c2c(-c3cn([C@@H](C)c4ccccc4)c(=O)[nH]c3=O)cc(F)cc12 | enzyme activity | inhibitor |  | 0.1 µM | inhibition | -2.5%
COc1ncccc1-c1cnn2ccc(N3CCN(C(=O)OC(C)C)CC3)nc12 | binding |  | competition with immobilised ligand | 1 µM | remaining binding | 100%
C#Cc1n[nH]c2c(-c3cn(C(C)c4ccccn4)c(=O)[nH]c3=O)cc(F)cc12 (centres unmarked) | enzyme activity | inhibitor |  | 1 µM | inhibition | -4.1%
Cn1cc(-c2cc(F)cc(N3CCn4c(cc5c4CCCC5)C3=O)c2CO)cc(Nc2ccc(N3CCN(C4COC4)CC3)cn2)c1=O | enzyme activity | inhibitor |  | 0.1 µM | inhibition | -3%
